Screening data: PubChem, Sanford-Burnham Center for Chemical Genomics
SENP8 block-1 – inhibitors of human SENP8 protease; Q96LD8; recombinant SENP8, Nedd8 substrate fluorescence; inhibition, % at 20 µM; 360,000 compounds, 0.64% hits; AID 602440; in the data active means inhibition mostly above about 40%, no sharp cut-off; inactive means mostly below about 27%
SENP1 FRET inh – SENP1 (human) catalytic domain inhibition; Q9P0U3; recombinant SENP1 catalytic domain, CyPet-SUMO1-YPet FRET cleavage; inhibition, % at 10 µM; 360,000 compounds, 0.21% hits;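 active means inhibition at least 30% at 10 µM, raw YFP signal under a set limit, fluorescence ratio 0.5 to 1.5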;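 further: 0% = enzyme with DMSO and 100% = no enzyme wells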
Target sequence (Q9P0U3 419-644 limits assumed): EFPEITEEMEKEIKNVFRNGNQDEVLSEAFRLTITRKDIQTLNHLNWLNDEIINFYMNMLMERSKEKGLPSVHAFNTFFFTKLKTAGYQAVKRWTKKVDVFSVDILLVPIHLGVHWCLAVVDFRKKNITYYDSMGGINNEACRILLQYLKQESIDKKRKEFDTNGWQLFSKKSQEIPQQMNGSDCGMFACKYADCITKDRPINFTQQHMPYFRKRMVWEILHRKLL
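System: Recombinant human SENP1 catalytic domain, His6-tagged | Incubation: Enzyme reaction for 50 min at room temperature, dark | Medium: Tris pH 8 with BME, BSA, NP40 and catalase | Also added: 25 nM SUMO1 FRET substrate | Compound: 10 µM single point, 0.5% DMSO | Measured by: FRET fluorescence in CFP and YFP emission channels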
SENP7 block – inhibitors of human SENP7 protease. Q9BQF6. recombinant SENP7, Z-RLRGG-aminoluciferin luminescence, 40 min. inhibition, % at 5 µM. 330,000 compounds, 1.5% hits. AID 434973;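 active means inhibition above about 50% at the single test dose, limit read from the data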;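 further: plate controls were DMSO with enzyme for no effect and no enzyme buffer wells for full effect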
SENP6 inh – SENP6 protease inhibition. Recombinant SENP6 catalytic domain, aminoluciferin luminescence. inhibition, % at 10 µM. Q9GZR1. 330,000 compounds, 1.8% hits;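 active means inhibition above about 50% at the single tested dose, limit read from the data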;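 further: plate controls were DMSO wells with enzyme for no effect and DMSO wells lacking enzyme for full effect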
Target sequence (Q9GZR1 628-1112 limits assumed): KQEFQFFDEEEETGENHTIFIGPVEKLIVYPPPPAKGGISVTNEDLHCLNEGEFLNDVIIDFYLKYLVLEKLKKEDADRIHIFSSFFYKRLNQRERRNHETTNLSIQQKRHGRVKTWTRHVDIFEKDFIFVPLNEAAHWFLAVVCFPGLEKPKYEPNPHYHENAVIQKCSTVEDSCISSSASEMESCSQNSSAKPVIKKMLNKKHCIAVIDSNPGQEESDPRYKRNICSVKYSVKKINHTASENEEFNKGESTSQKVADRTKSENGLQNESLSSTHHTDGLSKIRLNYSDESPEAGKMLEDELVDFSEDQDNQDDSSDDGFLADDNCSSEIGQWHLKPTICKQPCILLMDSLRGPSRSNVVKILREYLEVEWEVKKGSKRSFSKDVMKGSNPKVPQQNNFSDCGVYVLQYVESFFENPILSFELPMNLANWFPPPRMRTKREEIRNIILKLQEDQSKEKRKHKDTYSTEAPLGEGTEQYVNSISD
SENP8 block-2 – blocks the human protease SENP8. purified SENP8, Z-RLRGG-aminoluciferin cleavage, luminescence. 330,000 compounds, 1.2% hits. inhibition, % at 10 µM. Q96LD8; in the data active means inhibition above about 50%
SENP8 conf – confirmation of human SENP8 protease inhibitors; Recombinant SENP8, Z-RLRGG-aminoluciferin luminescence, 60 min; 6,200 compounds, 40% hits; inhibition, % at 12.5 µM; shares compounds with SENP7 block;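 active means mean inhibition across replicates above about 50%, limit read from the data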
SENP6 confirm – confirmation of human SENP6 protease inhibitors; recombinant SENP6, Z-RLRGG-aminoluciferin luminescence; 6,200 compounds, 58% hits; AID 488915; inhibition, % at 12.5 µM; shares compounds with SENP7 block
SENP7 conf – confirmation of human SENP7 protease inhibitors; AID 488917; recombinant SENP7, Z-RLRGG-aminoluciferin luminescence, 40 min; shares compounds with SENP7 block; inhibition, % at 12.5 µM; 6,200 compounds, 69% hits
Casp3 SENP sel – inhibits human caspase-3 in SENP selectivity test | shares compounds with SENP7 block | purified caspase-3, Z-DEVD-aminoluciferin luminescence, 60 min | inhibition, % at 12.5 µM | 6,200 compounds, 60% hits | AID 488918;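 active means mean inhibition above about 50%, limit read from the data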;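 further: plate controls were enzyme with DMSO for no effect and wells without caspase-3 for full effect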
SENP luc ctr – interferes with luciferase luminescence in SENP counter-screen | shares compounds with SENP7 block | Pre-incubated SENP8/Z-RLRGG-aminoluciferin, luciferase luminescence interference | inhibition, % at 12.5 µM | 6,200 compounds, 39% hits | AID 488919;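 active means mean inhibition above about 50% when retested at one dose, limit read from the data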;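 further: plate controls were DMSO wells with completed reaction for no effect and substrate without enzyme for full effect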
* = called active by the depositor; i = inactive; nt = no result given. A selection: hits, their analogues and other compounds. The true share with any hit is near 2.5%.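 How the source made its calls, unless noted: active means mean inhibition above about 50% in the one-dose retest (limit read from the data); inactive means the rest.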

SMILES	SENP8 block-1	SENP1 FRET inh	SENP7 block	SENP6 inh	SENP8 block-2	SENP8 conf	SENP6 confirm	SENP7 conf	Casp3 SENP sel	SENP luc ctr
CN(C(=O)c1ccccc1)c1nc2ccccc2s1	15.9	-0.1	46.9	70.7*	44.1	28.3	51.1*	70.7*	45.3	43.1
COc1ccc(C=Nc2ccc3[nH]ncc3c2)c(O)c1	-178.9	-11.6	17.6	62.4*	-6.7	17.2	4.1	10.0	9.6	5.6
Oc1ccc(C=Nc2ccc(N3CCOCC3)cc2)c(O)c1	0.5	38.8	1.9	-1.9	-22.7	nt	nt	nt	nt	nt
Cc1cc(C(=O)Nc2ccc(OCc3ccccc3)cc2)c(C)o1	18.1	-1.8	99.5*	101.4*	94.1*	73.7*	96.4*	101.4*	95.1*	64.4*
O=C(Nc1ccc2c(c1)OCO2)c1ccc(COc2ccc3c(c2)CCC3)o1	5.9	0.5	-5.0	53.7*	24.2	15.7	30.3	36.6	14.2	19.6
O=C(C(=O)N1CCN(C(=O)c2ccco2)CC1)c1ccccc1	14.1	0.2	nt	nt	nt	nt	nt	nt	nt	nt
O=C(CCN1C(=O)/C(=C/c2ccccc2Cl)SC1=S)NC1CCCC1	11.0	3.7	1.2	1.8	8.4	nt	nt	nt	nt	nt
CCOc1ccc2nc(NC(=O)c3ccccn3)sc2c1	-90.9	1.5	97.8*	97.0*	94.0*	41.4	77.5*	84.8*	87.0*	25.8
COCc1nnc(NC(=O)COc2ccc3c(c2)OCO3)s1	9.2	3.6	-5.6	-32.9	0.0	nt	nt	nt	nt	nt
CC(C)Cc1cc(C(=O)Nc2ccc(Br)cc2)no1	25.8	2.1	-4.4	2.6	-8.0	nt	nt	nt	nt	nt
CCOc1ccc(-c2noc(-c3cccnc3)n2)cc1OC	25.7	-1.9	4.6	-8.7	-9.4	nt	nt	nt	nt	nt
Cc1cc(C)cc(-n2c3ccc(NC(=O)Cc4cccc5ccccc45)cc3c(=O)n2C)c1	i	2.9	nt	nt	nt	nt	nt	nt	nt	nt
Oc1c(Br)cc(Br)cc1C=Nc1cccnc1	-9.6	-27.2	16.2	54.7*	23.5	12.7	41.9	26.4	12.4	4.7
CCCCS(=O)(=O)N1CCCC(C(=O)Oc2ccc(Cl)cc2)C1 (centres undefined)	-5.9	2.6	4.4	-5.1	0.7	nt	nt	nt	nt	nt
C=CCn1nnnc1-c1cc(Cl)cc(Cl)c1	24.0	-5.0	-1.7	-4.9	-3.4	nt	nt	nt	nt	nt
Nc1ccc2c(c1)C(=O)c1ccc(Cl)cc1-2	23.1	-1.7	nt	nt	nt	nt	nt	nt	nt	nt
CC1(C)C2CC[C@]3(C)C(CC=C4[C@@H]5C[C@@](C)(CO)[C@@H](O)C[C@]56C[C@@H](OC6=O)[C@]43C)[C@@]2(C)CC[C@@H]1O (some centres undefined)	22.2	0.0	0.9	2.0	-1.6	nt	nt	nt	nt	nt
Cc1ccccc1-c1nnc(-c2ccc(Br)cc2)o1	2.1	1.0	66.7*	75.4*	33.4	13.6	12.8	21.9	29.6	7.1
Cc1c(C(=O)Nc2cccc([N+](=O)[O-])c2)cnn1-c1ccccc1	12.2	0.5	55.6*	66.9*	33.6	51.1*	48.2	81.0*	49.2	58.2*
O=S(=O)([N-]c1nc2ccccc2nc1-[n+]1ccc(CCCc2ccccc2)cc1)c1cccs1	17.5	-42.7	-5.9	-8.5	-11.4	nt	nt	nt	nt	nt
COc1ccccc1/C=C/C(=O)Nc1ccc2c(c1)OCCO2	4.0	-0.3	60.0*	67.4*	51.6*	68.2*	66.1*	86.1*	49.1	63.0*
COc1cccc(NC(=O)c2cc3ccccc3o/c2=N\O)c1	17.5	0.9	99.8*	98.5*	96.4*	97.9*	98.8*	101.3*	96.0*	97.3*
COCc1nnc(NC(=O)c2sc3ccccc3c2Cl)s1	15.8	1.1	31.1	55.0*	45.5	40.9	37.0	76.2*	61.0*	65.9*
CN(C)/C=C1\C(=O)N(c2ccc([N+](=O)[O-])cc2)N=C1c1ccccc1	62.1*	5.4	96.7*	97.6*	94.8*	98.0*	98.8*	103.0*	95.3*	97.2*
CC(=O)c1ccc(Nc2ccc([N+](=O)[O-])c3nonc23)cc1	31.9	19.0	16.3	37.5	10.9	nt	nt	nt	nt	nt
SMILES	SENP8 block-1	SENP1 FRET inh	SENP7 block	SENP6 inh	SENP8 block-2	SENP8 conf	SENP6 confirm	SENP7 conf	Casp3 SENP sel	SENP luc ctr
Cc1cc(C(=O)Nc2cccc(C(=O)O)c2)oc1C	18.9	1.2	98.1*	92.3*	92.4*	94.7*	95.1*	99.6*	86.5*	93.6*
O=C(NCc1cccs1)c1cc(S(=O)(=O)N2CCOCC2)c(Cl)cc1Cl	6.8	-0.3	-3.0	-9.6	4.6	nt	nt	nt	nt	nt
Nc1ccc(C(=O)Nc2nc3ccccc3s2)cc1	-425.6	-1.9	93.8*	90.8*	90.9*	95.0*	95.0*	100.9*	86.2*	90.6*
C(=C\c1ccccc1)/CN1CCN(C(c2cc3ccccc3o2)c2nnnn2Cc2ccccc2)CC1 (centres undefined)	3.1	-4.8	nt	nt	nt	nt	nt	nt	nt	nt
CCOc1ccccc1CNC(=O)C1CCCN(c2nnc(C)c3c(C)n(-c4ccccc4)nc23)C1 (centres undefined)	-297.7	1.3	4.9	-6.1	5.9	nt	nt	nt	nt	nt
Cc1ccc(C(=O)Nc2ccccc2Cl)cc1	1.2	-1.9	57.8*	68.7*	45.0	50.3*	54.9*	85.5*	77.7*	54.6*
CCOc1ccc(C(=O)/C=C/c2ccc(SC)cc2)cc1	-139.6	-27.2	-13.3	9.1	-3.5	nt	nt	nt	nt	nt
Cc1cccc(C(=O)NNC(=O)c2ccc(Cl)cc2)c1O	1.0	2.0	30.7	54.7*	29.5	52.3*	47.9	77.3*	71.1*	62.2*
c1ccc(-n2nnc(-c3nccs3)n2)cc1	-2.2	-19.4	76.5*	81.8*	77.3*	70.6*	81.7*	96.8*	91.5*	70.6*
C/C(=N\OC(=O)c1ccc(F)cc1)c1nccs1	9.1	3.8	83.8*	74.4*	35.0	22.3	24.6	50.4*	56.3*	20.6
CC(=O)N1CCN(C(C(=O)Nc2c(C)cccc2C)c2cccc(F)c2)CC1 (centres undefined)	12.6	4.1	nt	nt	nt	nt	nt	nt	nt	nt
Cc1ccc(-c2cc(-c3ccccc3)no2)cc1	12.4	-1.5	98.0*	96.6*	92.2*	-23.4	29.4	70.7*	26.2	23.6
Cc1ccc(N(CC(=O)NCC2CCCO2)C(=O)Cn2nnc(-c3cccs3)n2)cc1 (centres undefined)	1.1	1.2	-0.4	7.1	1.1	nt	nt	nt	nt	nt
CC(=O)Nc1ccc(-c2nnn(CC(=O)c3ccccc3)n2)cc1Cl	18.2	2.6	-0.6	-12.4	0.9	nt	nt	nt	nt	nt
C/C(=N\OC(=O)c1c(-c2c(F)cccc2Cl)noc1C)c1nccs1	16.3	1.9	-9.8	0.2	1.1	nt	nt	nt	nt	nt
O=C1/C(=C\c2ccc(-c3ccccc3[N+](=O)[O-])o2)C(c2ccccc2)=NN1c1ccccc1	35.6	1.6	10.6	57.6*	3.7	-18.2	-7.4	-7.4	-10.0	-5.7
